Measured values gathered from unrelated publications.
Protocols differ between the studies behind these lines.
Target: MAP kinase-interacting serine/threonine-protein kinase 2 (MKNK2, Homo sapiens, UniProt Q9HBH9)

Structure (SMILES)	effect on	mode	method	concentration	measurement	value
N#CC1(c2ccccn2)CCN(Cc2cc(C(=O)O)c(=O)n3ccccc23)CC1	cell-free assay		competition with immobilised ligand	1 µM	remaining binding	85%
CC(C)(C)c1cc(C=C(C#N)C#N)cc(Br)c1O	enzyme activity	inhibitor		0.5 µM	remaining activity	100%
COc1cc(Nc2ncc(F)c(Nc3ccc4c(n3)NC(=O)C(C)(C)O4)n2)cc(OC)c1OC	binding		competition with immobilised ligand	10 µM	inhibition	100%
COc1ncccc1-c1cnn2ccc(N3CCN(C(=O)OC(C)C)CC3)nc12	binding		competition with immobilised ligand	1 µM	remaining binding	100%
C#Cc1n[nH]c2c(-c3cn(C(C)c4ccccn4)c(=O)[nH]c3=O)cc(F)cc12 (stereo not shown)	enzyme activity	inhibitor		1 µM	inhibition	9.9%
Nc1ncc(-c2nc(N3CCOCC3)nc(N3CCOCC3)n2)c(C(F)F)n1	binding		competition with immobilised ligand	10 µM	remaining binding	56%
C#Cc1n[nH]c2c(-c3cn([C@@H](C)c4ccccc4)c(=O)[nH]c3=O)cc(F)cc12	enzyme activity	inhibitor		0.1 µM	inhibition	-7.9%
O=c1[nH]c2ccccc2n1C1CCN(Cc2ccc(-c3[nH]c4cc5ncnc5cc4nc3-c3ccccc3)cc2)CC1	cell-free assay			0.5 µM	remaining signal	98.7%
Cn1cncc1[C@](O)(COc1ccc(C#N)cc1-c1ccc(OC(F)(F)F)cc1)c1ccc(C#N)cc1	cell-free assay		competition with immobilised ligand	1 µM	remaining binding	85%
Cc1nn(C)cc1-c1nc2c(N3CCN(Cc4ccc(Cl)cc4)CC3)c(Cl)cnc2[nH]1	binding		competition with immobilised ligand	1 µM	remaining binding	46%
